Assay results taken from ChEMBL document CHEMBL3351368, “Biphenyl-4-carboxylic acid [2-(1H-indol-3-yl)-ethyl]-methylamide (CA224), a nonplanar analogue of fascaplysin, inhibits Cdk4 and tubulin polymerization: evaluation of in vitro and in vivo anticancer activity” (J Med Chem, 2014).
In brackets after ≈: the same amount, converted by molar mass. Activity calls are given as the source filed them.

Legend:
[1] = test system: NCI-H1299; assay: Growth inhibition of p53 null, pRb+ human NCI-H1299 cells after 48 hrs by MTT assay; format: functional, cell-based; details: NCI-H1299, 48 h
Outline: (§1)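 MTT cell proliferation assay. IC50 (µM) was defined as the concentration giving 50% inhibition of cell growth.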

[2] = Terminal half life in BALB/c mouse at 1 mg/kg, iv; format: ADME, organism-based; set-up: dose 1 mg/kg, route intravenous; details: in vivo, read-out: beta t1/2 (converted)
Outline: (§2)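 BALB/c mice given a single dose of 1.0 mg/kg IV or 10 mg/kg orally; plasma concentration followed over time and pharmacokinetic parameters derived from the time-concentration profile.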

[3] = Cell cycle arrest in mouse BNL-CL2 cells assessed as accumulation of cells at G0/G1 phase at IC50 concentration after 48 hrs by flow cytometry (reference value: 57%); format: functional
Outline: (§3)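 Normal (BNL CL2) and SV40 large T-antigen transformed (BNL SV A.8) mouse embryonic hepatic cells were treated at IC50 or IC70 concentration for 48 h. Analysis was by FACS, with apoptosis taken as % cells in the sub-G1 peak. Untreated cells served as control.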

[4] = Cell cycle arrest in mouse BNL-CL2 cells assessed as accumulation of cells at subG1 phase at IC50 concentration after 48 hrs by flow cytometry (reference value: 0%); format: functional; outline: as §3
[5] = Maximum tolerated dose in ip dosed Swiss mouse assessed as body weight change treated for 5 days; format: ADME, organism-based; details: in vivo
Outline: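 Swiss albino mice, 6 per group, are dosed intraperitoneally once daily for five days (Q1D x 5) at several doses. The formulation contains Tween 20. Body weight is tracked over a two-week study, and MTD is set as the dose giving >10% weight loss; a drop of >20% is rated highly significant.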

[6] = AUC (0 to t) in BALB/c mouse at 10 mg/kg, po; format: ADME, organism-based; set-up: dose 10 mg/kg, route oral; details: plasma; outline: as §2
[7] = Cmax in BALB/c mouse at 10 mg/kg, po; format: ADME, organism-based; set-up: dose 10 mg/kg, route oral; details: in vivo; outline: as §2
[8] = test system: MiaPaCa; assay: Effect on phosphorylation of Cdk1 at Tyr15 in p53His273 mutant, pRb+ human MiaPaCa cells at IC50 concentration after 48 hrs by Western blot analysis; format: functional
[9] = Cell cycle arrest in mouse BNL-SVA.8 cells assessed as accumulation of cells at subG1 phase at IC50 concentration after 48 hrs by flow cytometry (reference value: 0%); format: functional; outline: as §3
[10] = Cell cycle arrest in mouse BNL-SVA.8 cells assessed as accumulation of cells at S phase at IC50 concentration after 48 hrs by flow cytometry (reference value: 23%); format: functional; outline: as §3
[11] = Solubility in water; format: physicochemical
[12] = test system: MiaPaCa; assay: Effect on p21 level in p53His273 mutant, pRb+ human MiaPaCa cells at IC50 concentration after 48 hrs by Western blot analysis; format: functional
[13] = Solubility in simulated gastric fluid; format: ADME
[14] = test system: Mus musculus; assay: Toxicity in human HCT116 cells xenografted in SCID mouse at 100 mg/kg, ip relative to untreated control; format: organism-based, HCT-116; set-up: dose 100 mg/kg, route intraperitoneal; details: in vivo
Outline: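 SCID male mice, 18-25 g, 6-8 weeks old, received 6.6 × 10^6 HCT-116 cells subcutaneously on the dorsal side. Randomized into groups of 7 at 4-6 mm tumors (about 5 days), then dosed intraperitoneally for 9 consecutive days. Tumor size recorded every 2-5 days, weight = L×W²×0.5; %GI = 100 − %T/C. Body weight taken daily relative to start; Student t-test.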

[15] = test system: A549; assay: Cell cycle arrest in human A549 cells assessed as accumulation of cells at G2/M phase at IC50 concentration after 24 hrs by flow cytometry (reference value: 22%); format: functional
[16] = biological target: Serine/threonine-protein kinase PLK3 (Homo sapiens) (UniProt Q9H4B4); assay: Inhibition of human Plk3 assessed as enzyme activity at 10 uM
Sequence of Serine/threonine-protein kinase PLK3 (Homo sapiens) (Q9H4B4 whole entry, looked up): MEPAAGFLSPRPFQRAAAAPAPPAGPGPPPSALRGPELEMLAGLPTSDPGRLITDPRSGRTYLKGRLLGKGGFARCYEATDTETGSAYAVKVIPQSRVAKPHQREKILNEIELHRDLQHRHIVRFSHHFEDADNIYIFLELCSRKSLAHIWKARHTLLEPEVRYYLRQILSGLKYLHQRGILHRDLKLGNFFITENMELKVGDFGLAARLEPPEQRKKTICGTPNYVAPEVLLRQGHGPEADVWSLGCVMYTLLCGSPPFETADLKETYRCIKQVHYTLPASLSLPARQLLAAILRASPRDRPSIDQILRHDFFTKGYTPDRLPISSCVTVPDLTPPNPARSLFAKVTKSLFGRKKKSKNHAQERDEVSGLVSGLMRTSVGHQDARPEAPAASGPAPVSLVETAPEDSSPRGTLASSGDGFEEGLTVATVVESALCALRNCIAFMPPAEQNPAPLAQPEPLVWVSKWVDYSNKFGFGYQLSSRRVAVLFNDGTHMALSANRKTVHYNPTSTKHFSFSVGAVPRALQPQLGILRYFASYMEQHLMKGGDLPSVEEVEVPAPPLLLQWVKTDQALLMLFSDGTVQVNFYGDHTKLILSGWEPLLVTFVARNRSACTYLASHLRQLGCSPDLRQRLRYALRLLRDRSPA

[17] = biological target: T1, Tubulin (Homo sapiens) (UniProt P68371+Q9H4B7+P0DPH7+P68366+Q13509+Q71U36+P04350+Q3ZCM7+P07437+P68363+Q9BQE3+Q6PEY2+Q13885+Q9BVA1+Q9BUF5); assay: Inhibition of tubulin (unknown origin) polymerization assessed as decrease in Vmax measured at 5 uM by spectrophotometry; format: protein-complex assay
Outline: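 Purified tubulin polymerisation followed as absorbance increase over about 4000 s. Vmax (mOD/min) is taken as the read-out, with final polymer mass also noted. Compound is tested at 2.5, 5, 10 and 25 µM alongside untreated control, paclitaxel 10 µM (enhancer) and nocodazole 10 µM (inhibitor). Curves are the average of three independent experiments.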

[18] = biological target: Mitogen-activated protein kinase 1 (Homo sapiens) (UniProt P28482); assay: Inhibition of human MAPK1 assessed as enzyme activity at 10 uM
Sequence of Mitogen-activated protein kinase 1 (Homo sapiens) (P28482 whole entry, looked up): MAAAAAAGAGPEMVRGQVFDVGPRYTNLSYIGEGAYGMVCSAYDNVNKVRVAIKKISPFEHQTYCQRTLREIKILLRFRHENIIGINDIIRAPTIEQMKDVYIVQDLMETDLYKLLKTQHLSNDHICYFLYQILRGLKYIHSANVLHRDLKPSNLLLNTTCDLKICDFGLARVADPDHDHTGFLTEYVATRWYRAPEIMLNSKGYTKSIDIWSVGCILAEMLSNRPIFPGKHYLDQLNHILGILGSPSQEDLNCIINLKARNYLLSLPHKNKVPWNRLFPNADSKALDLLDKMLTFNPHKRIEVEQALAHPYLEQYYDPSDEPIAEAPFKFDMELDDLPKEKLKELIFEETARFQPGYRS

[19] = Cell cycle arrest in mouse BNL-SVA.8 cells assessed as accumulation of cells at G2/M phase at IC50 concentration after 48 hrs by flow cytometry (reference value: 13%); format: functional; outline: as §3
[20] = test system: NCI-H358; assay: Growth inhibition of p53 null, pRb null human NCI-H358 cells after 48 hrs by MTT assay; format: functional, cell-based; details: NCI-H358, 48 h; outline: as §1
[21] = test system: MiaPaCa; assay: Effect on p53 level in p53His273 mutant, pRb+ human MiaPaCa cells at IC50 concentration after 48 hrs by Western blot analysis; format: functional
[22] = biological target: Dual specificity mitogen-activated protein kinase kinase 1 (Homo sapiens) (UniProt Q02750); assay: Inhibition of human MEK1 assessed as enzyme activity at 10 uM
Sequence of Dual specificity mitogen-activated protein kinase kinase 1 (Homo sapiens) (Q02750 whole entry): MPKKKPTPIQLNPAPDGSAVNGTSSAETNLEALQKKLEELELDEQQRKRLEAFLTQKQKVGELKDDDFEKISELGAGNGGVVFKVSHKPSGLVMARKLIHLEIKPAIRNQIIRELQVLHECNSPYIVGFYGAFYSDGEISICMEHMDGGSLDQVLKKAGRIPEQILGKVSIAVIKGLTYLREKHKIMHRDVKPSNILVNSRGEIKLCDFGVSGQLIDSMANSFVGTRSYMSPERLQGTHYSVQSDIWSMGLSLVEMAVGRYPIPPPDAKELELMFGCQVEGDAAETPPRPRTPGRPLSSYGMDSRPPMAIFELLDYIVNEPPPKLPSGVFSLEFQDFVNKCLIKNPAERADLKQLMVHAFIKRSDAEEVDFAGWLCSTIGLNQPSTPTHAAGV

[23] = biological target: CYP2C19 (Homo sapiens, UniProt P33261); assay: Inhibition of human recombinant CYP2C19 at 10 uM; format: ADME
Sequence of CYP2C19 (P33261 whole entry): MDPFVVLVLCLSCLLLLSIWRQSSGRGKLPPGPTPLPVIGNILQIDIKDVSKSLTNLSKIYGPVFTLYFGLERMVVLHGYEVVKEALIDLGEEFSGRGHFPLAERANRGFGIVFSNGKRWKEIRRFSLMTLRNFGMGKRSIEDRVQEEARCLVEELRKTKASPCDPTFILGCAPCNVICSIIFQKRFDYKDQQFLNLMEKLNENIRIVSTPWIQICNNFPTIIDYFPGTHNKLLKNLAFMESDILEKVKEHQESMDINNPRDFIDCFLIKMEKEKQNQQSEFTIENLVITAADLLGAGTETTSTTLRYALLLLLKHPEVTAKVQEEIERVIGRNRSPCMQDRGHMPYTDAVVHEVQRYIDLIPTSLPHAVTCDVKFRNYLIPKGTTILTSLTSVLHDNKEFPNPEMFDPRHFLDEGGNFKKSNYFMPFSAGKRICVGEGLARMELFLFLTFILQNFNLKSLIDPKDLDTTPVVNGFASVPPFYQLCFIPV

[24] = test system: A549; assay: Reduction Cdk1 level in p53+, pRb+ human A549 cells at IC50 concentration after 24 hrs by Western blot analysis
[25] = test system: NCI-H1299; assay: Induction of apoptosis in p53 null, pRb+ human NCI-H1299 cells assessed as fragmented nuclei/distrupted cell membrane after 24 hrs by DAPI staining-based flow cytometry
[26] = Cell cycle arrest in human WI38 cells assessed as accumulation of cells at G2/M phase by flow cytometry; format: functional, cell-based; details: WI-38
[27] = Cell cycle arrest in mouse BNL-CL2 cells assessed as accumulation of cells at S phase at IC50 concentration after 48 hrs by flow cytometry (reference value: 15%); format: functional; outline: as §3
[28] = Growth inhibition of p53His273 mut, pRb+ human MiaPaCa cells after 48 hrs by MTT assay; format: functional; details: MIA PaCa-2, 48 h; outline: as §1
[29] = Cell cycle arrest in mouse BNL-SVA.8 cells assessed as accumulation of cells at G0/G1 phase at IC50 concentration after 48 hrs by flow cytometry (reference value: 64%); format: functional; outline: as §3
[30] = biological target: T1, Tubulin (Homo sapiens); assay: Inhibition of tubulin polymerization in p53+, pRb+ human A549 cells assessed as paclitaxel-mediated polymerization treated followed by compound treatment measured after 30 mins by Western blot analysis; format: cell-based
[31] = test system: A549; assay: Increase in p27 level in p53+, pRb+ human A549 cells at IC50 concentration after 24 hrs by Western blot analysis

CN(CCc1c[nH]c2ccccc12)C(=O)c1ccc(-c2ccccc2)cc1
IC50 [1]: 2500 nM
half-life [2]: 19.8 min
Activity [3]: 34%
Activity [4]: 2%
MTD at 120 h [5]: 1000 mg/kg
AUC(0-t) [6]: 172 ng·h/mL
Cmax [7]: 190 ng/mL
Activity [8]: inactive
Activity [9]: 31%
Activity [10]: 21%
solubility [11]: 80 µg/mL (≈ 226 µM)
Activity [12]: inactive
solubility [13]: 125 µg/mL (≈ 353 µM)
Activity [14]: Non-toxic
Activity [15]: 89%
inhibition [16]: inactive
Activity (milli optical density/minute) [17]: 2.1
inhibition [18]: inactive
Activity [19]: 14%
IC50 [20]: 2200 nM
Activity [21]: inactive
inhibition [22]: inactive
inhibition at 10 µM [23]: 19%
inhibition [24]: Active
Activity [25]: Dose-dependent effect
Activity [26]: Active
Activity [27]: 9%
IC50 [28]: 4000 nM
Activity [29]: 31%
inhibition [30]: Dose-dependent effect
Activity [31]: Active
